Here are results for 1 compound from ChEMBL document CHEMBL5335784, “Discovery of a novel 1,3,4-oxadiazol-2-one-based NLRP3 inhibitor as a pharmacological agent to mitigate cardiac and metabolic complications in an experimental model of diet-induced metaflammation” (Eur J Med Chem, 2023).

The source made the active and inactive calls. The rule behind the calls is not given here.

The nature of series [1]: Cytotoxicity against human THP-1 cells assessed as reduction in cell viability measured after 72 hr by MTT assay. In kind it is toxicity, cell-based. To be noted: read-out: TC50. The gist of the method:
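Undifferentiated THP-1 cells exposed to 0.1–100 μM compound for 72 h. Viability read by MTT reduction at 570 nm. TC50 from concentration–response; three experiments.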
(In general: Formazan colour is commonly taken as a measure of viable cells.)

Series [2] deals with NACHT, LRR and PYD domains-containing protein 3 (Homo sapiens, UniProt Q96P20). The experiment in a line: Inhibition of NLRP3-dependent pyroptosis in PMA-differentiated human THP-1 cells assessed as inhibition of LPS/MSU-induced cell death at 10 uM by LDH assay. It counts as cell-based.
Sequence of NACHT, LRR and PYD domains-containing protein 3 (Q96P20 whole entry, the tested form may be a part): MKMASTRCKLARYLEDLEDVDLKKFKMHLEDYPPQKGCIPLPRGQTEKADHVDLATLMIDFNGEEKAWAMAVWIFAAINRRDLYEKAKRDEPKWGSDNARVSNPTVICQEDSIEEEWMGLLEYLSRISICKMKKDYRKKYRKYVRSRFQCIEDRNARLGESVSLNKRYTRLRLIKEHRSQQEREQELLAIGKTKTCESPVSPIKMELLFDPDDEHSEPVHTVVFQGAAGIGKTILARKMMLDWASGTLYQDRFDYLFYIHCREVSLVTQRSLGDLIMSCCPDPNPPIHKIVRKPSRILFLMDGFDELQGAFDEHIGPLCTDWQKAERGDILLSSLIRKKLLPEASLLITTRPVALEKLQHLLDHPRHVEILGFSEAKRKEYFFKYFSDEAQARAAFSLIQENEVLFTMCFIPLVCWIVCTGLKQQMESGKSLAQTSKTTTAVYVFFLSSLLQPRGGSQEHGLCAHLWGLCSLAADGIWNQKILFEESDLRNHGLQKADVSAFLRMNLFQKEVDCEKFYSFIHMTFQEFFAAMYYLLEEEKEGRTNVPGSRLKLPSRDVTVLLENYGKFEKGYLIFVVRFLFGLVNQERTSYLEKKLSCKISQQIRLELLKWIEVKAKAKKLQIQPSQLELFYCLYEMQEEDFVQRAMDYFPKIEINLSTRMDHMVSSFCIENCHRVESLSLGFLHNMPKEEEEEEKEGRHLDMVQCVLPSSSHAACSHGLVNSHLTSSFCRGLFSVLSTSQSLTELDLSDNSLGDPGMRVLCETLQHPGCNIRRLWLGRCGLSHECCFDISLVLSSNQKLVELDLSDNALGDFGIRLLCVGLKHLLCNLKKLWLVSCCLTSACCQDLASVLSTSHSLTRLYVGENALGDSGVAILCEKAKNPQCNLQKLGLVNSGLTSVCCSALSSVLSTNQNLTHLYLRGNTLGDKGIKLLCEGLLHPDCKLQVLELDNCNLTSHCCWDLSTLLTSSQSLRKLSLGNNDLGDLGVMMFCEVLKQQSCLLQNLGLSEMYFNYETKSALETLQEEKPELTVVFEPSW
Series [3] has as its system Rattus norvegicus. The experiment in a line: Antiinflammatory activity against high fat diet fed-induced metaflammation Wistar rat model assessed as reduction in HFD-induced metabolic alterations by measuring reduction in plasma glucose level at 20 mg/kg/day, ip administered for 4 weeks by glucometer analysis. It counts as functional, organism-based. The gist of the method: (§1)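 Rats fed HFD or SD for 12 weeks, dosed 20 mg/kg/day i.p. in saline/2% DMSO/5% Cremophor-EL during the final 28 days. Serum obtained after sacrifice by centrifuging blood at 2000 x g, 10 min, 4 °C. Glucose read by glucometer; total, HDL and LDL cholesterol and triglycerides measured with commercial kits. n=6–7 per group.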

Series [4] deals with Rattus norvegicus. The experiment in a line: Antiinflammatory activity against high fat diet fed-induced metaflammation Wistar rat model assessed as reduction in HFD-induced metabolic alterations by measuring reduction in LDL cholesterol level in plasma at 20 mg/kg/day, ip administered for 4 weeks. It counts as functional, organism-based. The gist of the method:
as §1

The nature of series [5]: Effect on glyco-metabolic profile in standard diet fed Wistar rat assessed as effect on total cholesterol level in plasma at 20 mg/kg/day, ip administered for 4 weeks. In kind it is toxicity, organism-based. The note with it: in vivo, 672 h. In a few lines:
as §1

Series [6] concerns Rattus norvegicus. The experiment in a line: Antiinflammatory activity against high fat diet fed-induced metaflammation Wistar rat model assessed as reduction in serum IL-1 beta level at 20 mg/kg/day, ip administered for 4 weeks by ELISA. It counts as functional, organism-based. The gist of the method: (§2)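 Male Wistar rats on HFD or SD for 12 weeks received 20 mg/kg/day i.p. (saline, 2% DMSO, 5% Cremophor-EL) or vehicle for the last 28 days. Circulating IL-1β, TNF-α, BNP and Gal-3 quantified by ELISA in blood collected after sacrifice. n=6–7 per group.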
Background: In an ELISA, binding on a coated surface is turned into a signal by an enzyme label.

Series [7] concerns Rattus norvegicus. The series is described as follows: Antiinflammatory activity against high fat diet fed-induced metaflammation Wistar rat model assessed as reduction in serum TNF-alpha level at 20 mg/kg/day, ip administered for 4 weeks by ELISA. In kind it is functional, organism-based. The gist of the method: as §2
Series [8] can be described thus: Effect on left ventricular end diastolic pressure in standard diet fed Wistar rat model at 20 mg/kg/day, ip administered for 4 weeks (reference value: 3+/-1 mm Hg). To be noted: in vivo, 672 h. It counts as toxicity, organism-based.
In series [9] the test system is Rattus norvegicus. The experiment in a line: Cardioprotective activity against ischemia/reperfusion-induced myocardial injury and standard diet fed Wistar rat model assessed as decrease in LDH activity in coronary effluents at 20 mg/kg/day, ip administered for 4 weeks followed by excised heart exposed to global ischemia for 30 mins and reperfusion for 120 mins and measured during first 10 mins of reperfusion by spectrophotometric analysis. It counts as functional, organism-based. The gist of the method:
(§3)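 HFD or SD rats, dosed 20 mg/kg/day i.p. for the final 28 days, anaesthetised with ethyl carbamate (2 g/kg i.p.). Hearts Langendorff-perfused with Krebs–Henseleit buffer (pH 7.4, 37 °C, 12 ml/min); 40 min stabilization, 30 min global no-flow ischemia, 120 min reperfusion. Coronary effluent collected on ice before ischemia and at 10, 20, 30 min reperfusion; LDH activity by McQueen method. n=6–7.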

The subject of series [10] is Rattus norvegicus. The experiment in a line: Cardioprotective activity against ischemia/reperfusion-induced myocardial injury and standard diet fed Wistar rat model assessed as decrease in LDH activity in coronary effluents at 20 mg/kg/day, ip administered for 4 weeks followed by excised heart exposed to global ischemia for 30 mins and reperfusion for 120 mins and measured during first 30 mins of reperfusion by spectrophotometric analysis. In kind it is functional, organism-based. In a few lines: as §3

Series [11] relates to Rattus norvegicus. The series is described as follows: Cardioprotective activity against ischemia/reperfusion-induced myocardial injury and high diet fed obese Wistar rat model assessed as decrease in LDH activity in coronary effluents at 20 mg/kg/day, ip administered for 4 weeks followed by excised heart exposed to global ischemia for 30 mins and reperfusion for 120 mins and measured during first 30 mins of reperfusion by spectrophotometric analysis. It counts as functional, organism-based. In a few lines:
as §3

For series [12], the system named is Rattus norvegicus. The series is described as follows: Inhibition of ischemia/reperfusion-induced NLRP3 inflammasome activation in ischemia/reperfusion-induced myocardial injury and high fat diet fed obese Wistar rat model assessed as decrease in NLRP3 protein expression at 20 mg/kg/day, ip administered for 4 weeks followed by excised heart exposed to global ischemia for 30 mins and reperfusion for 120 mins by immunoblot analysis. In kind it is functional, organism-based. In a few lines:
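Left ventricles from Langendorff hearts (30 min global ischemia/120 min reperfusion) of HFD or SD rats dosed 20 mg/kg/day i.p. for the final 28 days. Tissue homogenized in RIPA buffer with protease/phosphatase inhibitors. 50 μg protein run on 8% SDS-PAGE and immunoblotted for NLRP3 (1:500), normalized to β-actin by densitometry; n=4 per group.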
(In general: A western blot detects proteins with antibodies after separation by electrophoresis.)

Series [13] relates to Rattus norvegicus. The series is described as follows: Inhibition of ischemia/reperfusion-induced inflammation in ischemia/reperfusion-induced myocardial injury and standard diet fed Wistar rat model assessed as decrease in cardiac IL-1 beta level at 20 mg/kg/day, ip administered for 4 weeks followed by excised heart exposed to global ischemia for 30 mins and reperfusion for 120 mins by ELISA. It counts as functional, organism-based. The gist of the method: (§4)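 Male Wistar rats on standard or 60% kcal fat diet for 12 weeks; last 28 days i.p. 20 mg/kg/day in saline with 2% DMSO and 5% Cremophor-EL, or vehicle. Hearts perfused by Langendorff with KH buffer at 12 ml/min, 37°C, then 40 min stabilization, 30 min global no-flow ischemia and 120 min reperfusion. Cytokines measured in LV tissue; n=6–7 per group.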

Series [14] relates to Rattus norvegicus. The experiment in a line: Inhibition of ischemia/reperfusion-induced inflammation in ischemia/reperfusion-induced myocardial injury and high fat diet fed obese Wistar rat model assessed as decrease in cardiac IL-1 beta level at 20 mg/kg/day, ip administered for 4 weeks followed by excised heart exposed to global ischemia for 30 mins and reperfusion for 120 mins by ELISA. In kind it is functional, organism-based. The gist of the method:
as §4

The subject of series [15] is Rattus norvegicus. The series is described as follows: Inhibition of ischemia/reperfusion-induced oxidative stress in ischemia/reperfusion-induced myocardial injury and high fat diet fed obese Wistar rat model assessed as decrease in cardiac MDA level at 20 mg/kg/day, ip administered for 4 weeks followed by excised heart exposed to global ischemia for 30 mins and reperfusion for 120 mins by TBARS assay. It counts as functional, organism-based. The gist of the method:
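Same rat diet, dosing and Langendorff ischemia/reperfusion protocol. LV homogenized 10% w/v in 0.9% KCl pH 7.4. Homogenate heated at 100 °C for 15 min with TCA and TBA plus butylated hydroxytoluene, centrifuged, and read at […]. MDA expressed as nmol/g heart tissue, compared with sham hearts perfused for 190 min.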

In series [16] the test system is Rattus norvegicus. The series is described as follows: Inhibition of ischemia/reperfusion-induced oxidative stress in ischemia/reperfusion-induced myocardial injury and high fat diet fed obese Wistar rat model assessed as increase in cardiac SOD activity at 20 mg/kg/day, ip administered for 4 weeks followed by excised heart exposed to global ischemia for 30 mins and reperfusion for 120 mins. In kind it is functional, organism-based. In a few lines: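 Same rat diet, dosing and ischemia/reperfusion protocol. LV homogenized in 50 mM Tris-HCl pH 8.2 with 1 mM DTPA and centrifuged at 20,000 x g for 20 min. Supernatant mixed with 0.2 mM pyrogallol, autoxidation followed at 420 nm for 3 min. Activity given as % pyrogallol autoxidation relative to sham; 1 U inhibits the rate by 50%.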

In general, inhibition refers to the percentage by which the read-out fell short of the control. `CCOC(=O)Cn1nc(Cc2ccccc2Cl)oc1=O`: the CC50 at 72 h in series [1] is 76.5 µM. Besides, in series [2], the inhibition is 61.6%. For the same compound, the outcome with Rattus norvegicus [3], in the series with Rattus norvegicus [4], in the series on Rattus norvegicus [6], in the series on Rattus norvegicus [7], with Rattus norvegicus [9] and in the series with Rattus norvegicus [10] was Active. The result in the series on Rattus norvegicus [11] was Active. The Activity result was “Non-Toxic” in series [5] and 3 mmHg in [8]. Further, the inhibition result in the series on Rattus norvegicus [12], in the series with Rattus norvegicus [13], in the series with Rattus norvegicus [14], with Rattus norvegicus [15] and in the series on Rattus norvegicus [16] was “Active” in each case.
